Screening results from PubChem BioAssay.
Sampled rows, rich in hits. Any-hit rate of the full collection: about 2.1%.
Runt-CBFb FRET = inhibitors of human RUNX1 Runt domain binding to CBFb; Cerulean-Runt/Venus-CBFb FRET ratio 530/480, 1 h; inhibition, % at 20 µM; hit rate 0.46% among 220,000;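 active = inhibition over about 50% at 20 µM in the single-dose screen, limit read from the data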
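Reagent – Venus-CBFb binding partner, 100 nM · Assay system – Cerulean-tagged RUNX1 Runt domain (FRET donor) fusion protein · Input – 100 nM per protein · Incubation – two 1 h room-temperature incubations shielded from light · Measured by – FRET fluorescence · Medium – Tris buffer pH 7.5 with salts and BSA · Benchmarks – unlabeled CBFb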
MEX-5 binding = C. elegans MEX-5 TCR-2 RNA binding activity; Q9XUB2; MEX-5/FITC-TCR2 RNA binding, fluorescence polarization; stronger effect = lower value; hit rate 0.38% among 300,000; activity score (negative = inhibition of binding), % at 10 µM;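 active = inhibition past about -25% in most replicates, and total fluorescence under double the plate's negative control median, limit read from the data; inconclusive = replicates evenly split on the limit, or fluorescence at least double controls; inactive = too little inhibition in most replicates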
Target sequence (Q9XUB2 whole entry, looked up): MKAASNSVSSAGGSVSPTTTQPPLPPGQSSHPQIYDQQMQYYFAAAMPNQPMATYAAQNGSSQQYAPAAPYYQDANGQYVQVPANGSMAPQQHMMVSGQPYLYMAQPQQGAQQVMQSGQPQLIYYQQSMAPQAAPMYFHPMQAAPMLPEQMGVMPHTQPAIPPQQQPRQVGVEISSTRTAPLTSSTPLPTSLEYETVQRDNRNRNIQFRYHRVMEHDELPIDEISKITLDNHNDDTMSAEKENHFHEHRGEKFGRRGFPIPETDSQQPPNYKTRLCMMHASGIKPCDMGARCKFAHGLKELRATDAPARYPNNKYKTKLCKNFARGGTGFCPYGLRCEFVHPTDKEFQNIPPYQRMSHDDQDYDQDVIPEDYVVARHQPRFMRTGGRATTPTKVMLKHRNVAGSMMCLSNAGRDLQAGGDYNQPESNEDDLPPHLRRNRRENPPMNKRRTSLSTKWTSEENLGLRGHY
RanGTP-Impb inh = inhibitors of RanGTP-importin-beta interaction, primary screen, biochemical, FRET, CFP-Ran, YFP-importin-beta, homogeneous; cell-free CFP-Ran/YFP-importin-beta FRET ratio; inhibition, % (test concentration not listed); hit rate 1.1% among 300,000;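 active = more than half of the replicate wells show a fall in the fluorescence ratio signal beyond about 16%, limit read from the data, passing the limit was not always enough; inconclusive = exactly half of the replicate wells pass the set limit; inactive = fewer than half of replicates pass the limit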
Runt-SMMHC FRET = Runt domain-CBFb-SMMHC interaction inhibition; Cerulean-Runt/Venus-CBFb-SMMHC FRET ratio 530/480, 1 h; inhibition, % at 20 µM; hit rate 0.74% among 220,000; AID 1434;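 active = mean inhibition across duplicate retests at 20 µM reaching about 50%, limit read from the data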;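 note: inhibitors lower the FRET ratio by blocking Runt binding to CBFb-SMMHC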
proKLK7 act = activators of human kallikrein-7 zymogen; P49862; hit rate 0.9% among 370,000; activation, % at 7 µM; purified proKLK7, EDANS-DABCYL substrate fluorescence; 100% is mature enzyme control, 0% vehicle;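 active = activation above the mean of all tested compounds plus 3 SD, computed per campaign excluding outliers beyond control limits, cut at about 13% in these data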
Target sequence (P49862 whole entry, looked up): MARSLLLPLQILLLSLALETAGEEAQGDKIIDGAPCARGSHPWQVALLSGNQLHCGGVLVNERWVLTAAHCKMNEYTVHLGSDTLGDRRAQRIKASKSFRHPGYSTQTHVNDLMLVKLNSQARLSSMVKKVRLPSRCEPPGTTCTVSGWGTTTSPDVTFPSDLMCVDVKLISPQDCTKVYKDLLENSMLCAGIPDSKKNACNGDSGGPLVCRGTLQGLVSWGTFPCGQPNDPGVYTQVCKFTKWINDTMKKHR
Large screens that a line does not name were inactive.

O=C(Cn1c(=O)n(Cc2ccco2)c(=O)c2cc(Cl)ccc21)NCC1CCCO1 (configuration not stated)	none
O=C(/C=C/c1ccccc1)c1ccccn1	RanGTP-Impb inh 23
COc1cccc2cc(-c3ccnc(=S)[nH]3)oc12	none (no result: proKLK7 act)
COCCNC(=O)c1ccc(Cl)c(S(=O)(=O)Nc2cccc(C)c2C)c1	none (no result: Runt-CBFb FRET, Runt-SMMHC FRET)
O=C1c2ccccc2C(=O)N1c1nccs1	none (no result: Runt-CBFb FRET, MEX-5 binding, RanGTP-Impb inh, Runt-SMMHC FRET)
Oc1ccc(N=Nc2ccccc2-c2nn[nH]n2)c(O)c1	MEX-5 binding -35 (no result: Runt-CBFb FRET, Runt-SMMHC FRET)
CCCCn1c(=NC(=O)c2ccc3c(c2)OCO3)c(C#N)cc2c(=O)n3cccc(C)c3nc21	Runt-CBFb FRET 56.4 (no result: MEX-5 binding, RanGTP-Impb inh)
COc1ccc(C(=O)Nc2nnc(CC(=O)N/N=C/c3ccc(O)cc3O)s2)cc1	MEX-5 binding inconclusive, RanGTP-Impb inh 108 (no result: Runt-CBFb FRET, Runt-SMMHC FRET)
COc1ccc(-c2c(C)oc3c(CN4CCN(CCO)CC4)c(O)ccc3c2=O)cc1OC	none
N#C[C@@H]1[C@@H]2C(=O)N(c3ccc4c(c3)OCCO4)C(=O)[C@@H]2C2c3ccccc3C=CN21 (some centres not stated)	RanGTP-Impb inh 19 (no result: proKLK7 act)
COc1ccccc1NC(=S)NNC(=O)c1cc(C)n(C)n1	MEX-5 binding -26
O=c1[nH]nc(CNc2ccc(O)cc2)c2ccccc12	MEX-5 binding -52
Cc1ccc(-n2nc(C)c(NS(=O)(=O)c3ccccc3)c2C)cc1C	RanGTP-Impb inh 36
Cc1ccc2cc3cc(C(=O)N4CC(C)CC(C)C4)oc3nc2c1 (configuration not stated)	none
COc1ccc(C2c3ccc(O)cc3Oc3ncn(Cc4ccccc4)c(=N)c32)cc1OC (configuration not stated)	none
Cc1ccc2cc(C#N)c(N3CCN(C(=O)c4ccccc4)CC3)nc2c1	none (no result: Runt-CBFb FRET, Runt-SMMHC FRET)
CC(=O)N1CCc2c(sc(NC(=O)C3CC3)c2-c2nc3ccccc3s2)C1	RanGTP-Impb inh 24
O=C(/C=C/c1ccc2c(c1)OCO2)c1ccccn1	RanGTP-Impb inh 41
COc1ccc(OC)c(/C=N/NC(=O)c2nnn(-c3nonc3N)c2-c2cccs2)c1	none (no result: Runt-CBFb FRET, Runt-SMMHC FRET)
CCCCC(CC)Cn1c(N)c(C#N)c2nc3ccccc3nc21 (configuration not stated)	RanGTP-Impb inh 49, Runt-SMMHC FRET 101
Cc1cccc(CCNS(=O)(=O)c2ccc3c(c2)CCN3C(=O)CCC(=O)O)c1	none (no result: Runt-CBFb FRET, Runt-SMMHC FRET, proKLK7 act)
CCCCCCCCNS(=O)(=O)CC1NCc2cc(F)ccc21 (configuration not stated)	none (no result: Runt-CBFb FRET, MEX-5 binding, RanGTP-Impb inh, Runt-SMMHC FRET)
Cc1[nH]c2ccccc2c1CC(=O)Nc1ccc(Nc2cccnc2)c(Br)c1	none (no result: Runt-CBFb FRET, MEX-5 binding, RanGTP-Impb inh, Runt-SMMHC FRET)
CC1CCN(Cc2c(O)ccc3c(=O)c(-c4nc5ccccc5s4)c(N)oc23)CC1	none
Oc1ccc(/C=N/Nc2ncnc3nc[nH]c23)cc1	MEX-5 binding -29
CC[C@]12c3[nH]c4cc(CCC(=O)N(C)C)ccc4c3CCN1C(=O)[C@@H](CC(=O)NCCCOC)C[C@@H]2C(=O)N1CCN(C(=O)c2ccco2)CC1	none (no result: Runt-CBFb FRET, MEX-5 binding, RanGTP-Impb inh, Runt-SMMHC FRET)
COc1cc(CCC(=O)OCC(=O)NCCc2ccc(S(N)(=O)=O)cc2)cc(OC)c1OC	none (no result: Runt-CBFb FRET, MEX-5 binding, RanGTP-Impb inh, Runt-SMMHC FRET)
CC1CC1c1ccc(/C=C(\C#N)C(=O)Nc2ccc(Cl)cc2Cl)o1 (configuration not stated)	RanGTP-Impb inh 40
CC(=O)c1ccc(-n2c(-c3cc(-c4ccco4)[nH]n3)n[nH]c2=S)cc1	none
Cc1ccnc(NC(=O)c2ccc(Cl)c(NC(=O)CCc3ccccc3)c2)c1	RanGTP-Impb inh 24
CCc1cc(C(=O)Nc2ccc(OC)nc2)sc1C	MEX-5 binding -58.2 (no result: Runt-CBFb FRET, Runt-SMMHC FRET)
Cc1cc(C)cc(Cn2c3ccc(NC(=O)NCCc4cccs4)cc3c(=O)n2C)c1	none (no result: Runt-CBFb FRET, MEX-5 binding, RanGTP-Impb inh, Runt-SMMHC FRET)
Cc1ccc(/C=N/Nc2ncnc3nc[nH]c23)cc1	MEX-5 binding -26
c1ccc(-c2ccc(-c3nccc4ccccc34)[nH]2)cc1	Runt-SMMHC FRET 61 (no result: MEX-5 binding, RanGTP-Impb inh, proKLK7 act)
CCCCCCc1cc2cc(-c3nnc(-c4cc(OC)c(OC)c(OC)c4)o3)c(=O)oc2cc1O	Runt-CBFb FRET 123, RanGTP-Impb inh 139, Runt-SMMHC FRET 75 (no result: proKLK7 act)
CCOC(=O)CNc1c(-c2ccc(OC)cc2)nc2ccc(Cl)cn12	none
CCOc1ccc2nc(NCCNC(=O)Nc3cccc(C)c3)c(C#N)cc2c1	Runt-CBFb FRET 88.0
COc1ccccc1[C@@H]1C(c2cccc(Cl)c2)=NN(c2ccccc2)[C@H]1C(=O)N1CCOC1=O	RanGTP-Impb inh 26.7, Runt-SMMHC FRET 72.6 (no result: proKLK7 act)
Nc1nc(N2C(=O)C3CC=CCC3C2=O)nn1-c1ccccc1 (configuration not stated)	none
COc1ccc(C2=CC(=O)C[C@H](c3ccc(OC)cc3)C2)cc1	none (no result: Runt-CBFb FRET, MEX-5 binding, RanGTP-Impb inh, Runt-SMMHC FRET)
CCCN1CCCc2cc(CN)ccc21	MEX-5 binding -60
Cc1ccc(NC(=O)Cn2sc3nc(C)cc(C)c3c2=O)c(Cl)c1	Runt-SMMHC FRET 51
CC1CN(C=O)CC(C)N1CCN1C(C)CN(C=O)CC1C (configuration not stated)	none (no result: Runt-CBFb FRET, MEX-5 binding, RanGTP-Impb inh, Runt-SMMHC FRET)
Cn1cnnc1Sc1nc2ccccc2nc1NS(=O)(=O)c1ccccc1	none
Cc1ccc(-n2c(C)nc3c(cnn3-c3ccc(C)c(C)c3)c2=O)cc1C	RanGTP-Impb inh 30
Cc1ccc(NC(=O)CN2C(=O)S/C(=C/c3ccc(-c4cc(C(=O)O)ccc4C)o3)C2=O)cc1C	RanGTP-Impb inh 36
COc1ccc(Cl)cc1NC(=O)CN(C)C(=O)c1cc2ccccc2cc1O	none (no result: Runt-CBFb FRET, Runt-SMMHC FRET)
CCOc1ccccc1NC(=O)COC(=O)CCOc1cc(C)ccc1C	none (no result: Runt-CBFb FRET, Runt-SMMHC FRET)
CCOc1ccc(C2C=C(c3ccc(C)cc3)Nc3ncnn32)cc1 (configuration not stated)	none (no result: proKLK7 act)
CC(C)NC(=O)Cn1nnc(-c2ccccc2)c1COc1ccc2ccccc2c1	none (no result: Runt-CBFb FRET, MEX-5 binding, RanGTP-Impb inh, Runt-SMMHC FRET)
O=C(O)c1ccccc1-c1nc2ccccc2c(=O)[nH]1	RanGTP-Impb inh 25
CCOc1ccc(C2C(C#N)=C(N)SC(N)=C2C#N)c(OCC)c1	RanGTP-Impb inh 19
CCOc1ccc2nc(SCC#N)c(C#N)cc2c1	none
CCOc1ccc2nc(NCCNC(=O)Nc3ccccc3)c(C#N)cc2c1	RanGTP-Impb inh 86.4
O=c1c2ccccc2c(C=Nc2ccccc2O)c(O)n1-c1nccs1	RanGTP-Impb inh 41
CCn1c2ccccc2c2c3ncc4cccn4c3ccc21	RanGTP-Impb inh 68, Runt-SMMHC FRET 88
CC(C)(C)c1ccc(/C=C/C(=O)N2CCOCC2)cc1	none
Cc1ccc(F)cc1C(=O)N1CCCC(c2cc(C(=O)Nc3ccccc3Cl)no2)C1 (configuration not stated)	none (no result: Runt-CBFb FRET, MEX-5 binding, RanGTP-Impb inh, Runt-SMMHC FRET)
